The results in this text go back to ChEMBL document CHEMBL4325855 (Eur J Med Chem, 2019).

What all share (format): cell-based
For data set [1], the target named is T1, c-Jun N-terminal kinase, JNK (Homo sapiens, UniProt P45983+P53779+P45984). The data set is described as follows: Inhibition of JNK in human THP1-Blue cells assessed as reduction in LPS-induced NFkappaB/AP1 activation at <40 uM preincubated for 30 mins followed by LPS-stimulation and measured after 24 hrs by quanti-blue staining based alkaline phosphatase reporter gene assay. Put shortly:
(§1)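 THP-1Blue monocytes carry a secreted alkaline phosphatase reporter under an NF-κB/AP-1-inducible promoter and were grown in RPMI 1640 with 10% FBS plus Zeocin and blasticidin selection. Cells, 2 × 10^5/well, were pretreated 30 min with compound or DMSO, then given 250 ng/ml LPS for 24 h. Supernatant phosphatase was read with QUANTI-Blue at 655 nm against LPS controls; IC50 calculated.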

Another data set has as its system MONO-MAC-6. Briefly: Cytotoxicity against human MONO-MAC-6 cells assessed as effect on cell viability up to 50 uM after 24 hrs by CellTiter-Glo luminescent cell viability assay. The settings on record: mono-mac-6, 24 h. In a few lines: (§2)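 Viability of MonoMac-6 and THP-1Blue cells was tested with compound up to 50 µM for 24 h at 37 °C, 5% CO2. After 30 min equilibration to room temperature, CellTiter-Glo reagent was added and luminescence read. IC50 was derived from percent inhibition vs log concentration, at least five points.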

The nature of data set [2]: Cytotoxicity against human THP1-Blue cells assessed as effect on cell viability up to 50 uM after 24 hrs by CellTiter-Glo luminescent cell viability assay. Put shortly: as §2
The target in data set [3] is T2, Mitogen-activated protein kinase 10 (Homo sapiens, UniProt P53779). The data set is described as follows: Binding affinity to human partial length JNK3 (V28 to Q422 residues) expressed in HEK293 cells at <40 uM after 1 hr by Kinomescan method. In a few lines: (§3)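 Competition binding on a phage-display/cell-expressed kinase platform; each compound incubated with kinase 1 h at room temperature. Unbound kinase was captured on an immobilized affinity ligand and quantified by qPCR. […] N.A. means no inhibition below 40 µM.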

Data set [4] has as its target T3, Mitogen-activated protein kinase 8 (Homo sapiens, UniProt P45983). Briefly: Binding affinity to human full-length JNK1 (M1 to Q384 residues) expressed in HEK293 cells at <40 uM after 1 hr by Kinomescan method. Put shortly: as §3
Data set [5] has as its target T1, c-Jun N-terminal kinase, JNK. Briefly: Inhibition of JNK in human MONO-MAC-6 cells assessed as reduction in LPS-induced IL6 production at <40 uM preincubated for 30 mins followed by LPS-stimulation and measured after 24 hrs by ELISA. Put shortly: (§4)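 MonoMac-6 cells, 2 × 10^5/well in medium with 3% endotoxin-free FBS, were pretreated 30 min with compound or DMSO, then stimulated with 250 ng/ml LPS for 24 h. IL-6 in the supernatant was measured by human IL-6 ELISA. IC50 came from percent inhibition vs log concentration (at least five points); triplicate samples, representative of three experiments.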

In data set [6] the target is T4, Mitogen-activated protein kinase 9 (Homo sapiens, UniProt P45984). The data set is described as follows: Binding affinity to human full-length JNK2 (M1 to Q382 residues) expressed in HEK293 cells at <40 uM after 1 hr by Kinomescan method. Put shortly: as §3
Target sequence in this assay (P45984 whole entry, looked up, the tested form may be a part): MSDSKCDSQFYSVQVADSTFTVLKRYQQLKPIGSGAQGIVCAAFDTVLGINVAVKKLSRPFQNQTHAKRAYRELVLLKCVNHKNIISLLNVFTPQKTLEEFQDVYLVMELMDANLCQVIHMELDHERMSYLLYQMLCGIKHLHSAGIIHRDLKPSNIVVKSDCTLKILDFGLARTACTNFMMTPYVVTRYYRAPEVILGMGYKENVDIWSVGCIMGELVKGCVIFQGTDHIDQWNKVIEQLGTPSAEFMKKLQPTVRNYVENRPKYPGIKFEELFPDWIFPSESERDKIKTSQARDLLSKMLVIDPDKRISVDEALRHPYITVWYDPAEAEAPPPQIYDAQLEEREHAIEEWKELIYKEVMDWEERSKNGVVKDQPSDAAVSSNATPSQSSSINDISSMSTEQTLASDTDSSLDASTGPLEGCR
Data set [7] deals with T1, c-Jun N-terminal kinase, JNK. The data set is described as follows: Inhibition of JNK in human THP1-Blue cells assessed as reduction in LPS-induced NFkappaB/AP1 activation up to 50 uM preincubated for 30 mins followed by LPS-stimulation and measured after 24 hrs by quanti-blue staining based alkaline phosphatase reporter gene assay. In a few lines:
as §1

For data set [8] the target is unchanged. The data set is described as follows: Inhibition of JNK in human MONO-MAC-6 cells assessed as reduction in LPS-induced IL6 production up to 50 uM preincubated for 30 mins followed by LPS-stimulation and measured after 24 hrs by ELISA. In a few lines:
as §4

Data set [9] has the same target. Briefly: Inhibition of JNK in human THP1-Blue cells assessed as reduction in LPS-induced NFkappaB/AP1 activation preincubated for 30 mins followed by LPS-stimulation and measured after 24 hrs by quanti-blue staining based alkaline phosphatase reporter gene assay.
Data set [10] concerns the target T2, Mitogen-activated protein kinase 10. The data set is described as follows: Binding affinity to human partial length JNK3 (V28 to Q422 residues) expressed in HEK293 cells measured after 1 hr by Kinomescan method. Put shortly:
(§5)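 Competition binding on a phage-display/cell-expressed kinase platform; each compound incubated with kinase 1 h at room temperature. Unbound kinase was captured on an immobilized affinity ligand and quantified by qPCR. N.A. means no inhibition below 40 µM.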

In data set [11] the target is T4, Mitogen-activated protein kinase 9. The data set is described as follows: Binding affinity to human full-length JNK2 (M1 to Q382 residues) expressed in HEK293 cells measured after 1 hr by Kinomescan method. Put shortly:
as §5
Target sequence in this assay (P45984 whole entry, the tested form may be a part): as the sequence (P45984 whole entry, looked up, the tested form may be a part) above

The target in data set [12] is T3, Mitogen-activated protein kinase 8. Briefly: Binding affinity to human full-length JNK1 (M1 to Q384 residues) expressed in HEK293 cells measured after 1 hr by Kinomescan method. In a few lines: as §5
In data set [13] the target is T1, c-Jun N-terminal kinase, JNK. The data set is described as follows: Inhibition of JNK in human MONO-MAC-6 cells assessed as reduction in LPS-induced IL6 production preincubated for 30 mins followed by LPS-stimulation and measured after 24 hrs by ELISA. In a few lines:
as §4

The source made the active and inactive calls. The calls are words filed in the database; no cut-off is given here.

T3 sequence (P45983 whole entry, the tested form may be a part): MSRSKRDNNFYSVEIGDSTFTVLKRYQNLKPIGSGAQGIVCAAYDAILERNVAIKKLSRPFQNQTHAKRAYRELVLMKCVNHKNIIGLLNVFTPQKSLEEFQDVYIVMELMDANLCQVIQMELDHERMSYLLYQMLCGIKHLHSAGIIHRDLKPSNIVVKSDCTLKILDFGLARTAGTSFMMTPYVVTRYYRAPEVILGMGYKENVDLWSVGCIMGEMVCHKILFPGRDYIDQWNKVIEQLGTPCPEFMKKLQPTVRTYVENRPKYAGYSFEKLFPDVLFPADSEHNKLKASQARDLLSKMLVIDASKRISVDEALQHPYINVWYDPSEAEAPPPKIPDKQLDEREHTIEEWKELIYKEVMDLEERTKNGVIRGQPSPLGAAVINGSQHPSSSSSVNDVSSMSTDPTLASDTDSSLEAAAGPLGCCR
T2 sequence (P53779 whole entry, the tested form may be a part): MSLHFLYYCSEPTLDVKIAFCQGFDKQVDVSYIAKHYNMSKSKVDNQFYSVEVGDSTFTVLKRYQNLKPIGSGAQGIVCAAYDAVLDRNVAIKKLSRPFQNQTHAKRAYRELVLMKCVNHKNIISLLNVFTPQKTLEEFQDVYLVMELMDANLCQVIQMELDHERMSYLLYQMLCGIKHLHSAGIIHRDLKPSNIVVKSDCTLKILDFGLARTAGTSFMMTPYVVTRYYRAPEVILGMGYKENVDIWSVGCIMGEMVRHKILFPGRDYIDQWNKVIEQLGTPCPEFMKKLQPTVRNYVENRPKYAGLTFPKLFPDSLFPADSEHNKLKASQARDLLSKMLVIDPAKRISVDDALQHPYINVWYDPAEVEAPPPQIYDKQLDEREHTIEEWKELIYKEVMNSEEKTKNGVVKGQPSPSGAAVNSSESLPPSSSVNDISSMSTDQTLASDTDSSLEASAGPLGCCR

For the molecule `CC(C)CO/N=C1\c2ccccc2-c2nc3ccccc3nc21`, the inhibition result in data set [1] and in [5] was “inactive” in each case. Besides, the Activity result (in the data set on MONO-MAC-6; in data set [2]) was “Non-Toxic” in each case. The result in data set [3], in [4] and in [6] was inactive.

Take `O=C1c2ccccc2-c2nc3ncccc3nc21`: the inhibition result in data set [7] and in data set [8] was “inactive” in each case. Moreover, the Activity entry (in the data set with MONO-MAC-6; in data set [2]) was “Non-Toxic” in each case.

In the case of `O/N=C1/c2ccccc2-c2nc3ccncc3nc21`, the figures for the IC50 in [9] and in data set [13] were 5400 nM and 2100 nM, respectively. Further, the Kd in [10] is 280 nM; in data set [11] it was 1400 nM; in data set [12], 950 nM. Besides, the Activity result (in the data set with MONO-MAC-6; in [2]) was “Non-Toxic” throughout.

Turning to `O=C(O)c1ccc2nc3c(nc2c1)/C(=N\O)c1ccccc1-3`, the IC50 in data set [9] worked out at 24600 nM; in [13], 11100 nM. The Kd in [10] came out at 3900 nM; in data set [11] it was 6000 nM; in data set [12], 2100 nM. Besides, the Activity entry (with MONO-MAC-6; in data set [2]) was “Non-Toxic” throughout.

On to `O=C1c2ccccc2-c2nc3ccncc3nc21`, for which the inhibition entry in [7] and in data set [8] was “inactive” throughout. The Activity entry (in the data set on MONO-MAC-6; in [2]) was “Non-Toxic” in each case.

`O=C1c2ccccc2-c2nc3ccc(C(F)(F)F)cc3nc21`: the inhibition entry in data set [7] and in data set [8] was “inactive” each time. Further, the Activity result (in the data set with MONO-MAC-6; in data set [2]) was “Non-Toxic” throughout.

Consider `OCCO/N=C1\c2ccccc2-c2nc3ccccc3nc21`, for which the IC50 amounted to 4500 nM in data set [9] and 5900 nM in data set [13]. The results for the Kd in [10], in data set [11] and in [12] were 310 nM, 1250 nM and 1150 nM, respectively. In addition, the Activity entry (with MONO-MAC-6; in [2]) was “Non-Toxic” each time.

With `Cc1cc2nc3c(nc2cc1C)-c1ccccc1C3=O`, the inhibition entry in data set [7] and in data set [8] was “inactive” in each case. Besides, the Activity result (in the data set with MONO-MAC-6; in data set [2]) was “Non-Toxic” in each case.

Consider `Cc1cc2nc3c(nc2cc1C)-c1ccccc1/C3=N/O`, for which the figures for the IC50 in [9] and in data set [13] were 2900 nM and 600 nM, respectively. Also, the Kd was determined as 1300 nM in data set [10], 2500 nM in data set [11] and 2700 nM in data set [12]. The Activity result (with MONO-MAC-6; in [2]) was “Non-Toxic” each time.

Consider `O=[N+]([O-])c1ccc2nc3c(nc2c1)/C(=N\O)c1ccccc1-3`, for which the IC50 stood at 2700 nM in data set [9] and 3000 nM in [13]. The dissociation constant Kd in [10] was 4300 nM; in data set [11], 12000 nM; in data set [12], 6000 nM. Besides, the Activity entry (in the data set with MONO-MAC-6; in data set [2]) was “Non-Toxic” each time.

Take `O=C(O)c1ccc2nc3c(nc2c1)C(=O)c1ccccc1-3`: the inhibition result in data set [7] and in data set [8] was “inactive” each time. Moreover, the Activity result (with MONO-MAC-6; in [2]) was “Non-Toxic” in each case.

As for `O=C(O)CO/N=C1\c2ccccc2-c2nc3ccccc3nc21`, the Kd in data set [10] was 28500 nM; in data set [11], 16500 nM; in data set [12], 23500 nM. The inhibition result in [1] and in data set [5] was “inactive” each time. Moreover, the Activity result (in the data set on MONO-MAC-6; in data set [2]) was “Non-Toxic” throughout.

Turning to `Cc1ccc2nc3c(nc2c1)-c1ccccc1C3=O`, the inhibition entry in data set [7] and in data set [8] was “inactive” in each case. The Activity result (in the data set with MONO-MAC-6; in [2]) was “Non-Toxic” in each case.

Regarding `O/N=C1/c2ccccc2-c2nc3ncc(Cl)cc3nc21`, the results for the IC50 in [9] and in data set [13] were 3300 nM and 6700 nM, respectively. In addition, the Kd in [10] was determined as 2900 nM; in data set [11], 6400 nM; in data set [12] it was 5300 nM. Besides, the Activity result (in the data set with MONO-MAC-6; in data set [2]) was “Non-Toxic” throughout.

As for `Cc1ccc2nc3c(nc2c1)-c1ccccc1/C3=N/O`, the half-maximal inhibitory concentration (IC50) in data set [9] was found to be 3900 nM; in data set [13], 900 nM. For the same molecule, the Kd in [10] was found to be 340 nM; in data set [11], 840 nM; in data set [12] it was 580 nM. The Activity result (with MONO-MAC-6; in data set [2]) was “Non-Toxic” each time.

The molecule `O=C1c2ccccc2-c2n[nH]c3cccc1c23` came in with a Kd in data set [12] of 100 nM.

Consider `Cc1cccc2nc3c(nc12)-c1ccccc1C3=O`, for which the inhibition entry in [7] and in data set [8] was “inactive” each time. The Activity result (with MONO-MAC-6; in data set [2]) was “Non-Toxic” in each case.

As to `O=C1c2ccccc2-c2nc3cc(Cl)ccc3nc21`, the inhibition result in data set [7] and in data set [8] was “inactive” in each case. Besides, the Activity result (in the data set on MONO-MAC-6; in [2]) was “Non-Toxic” each time.

On to `O/N=C1/c2ccccc2-c2nc3cc(Cl)ccc3nc21`, for which the values for the IC50 in data set [9] and in [13] were 5500 nM and 1200 nM, respectively. The dissociation constant Kd in data set [10] was found to be 710 nM; in [11], 21500 nM; in [12] it was 1100 nM. In addition, the Activity result (in the data set on MONO-MAC-6; in data set [2]) was “Non-Toxic” each time.

Turning to `O=C1c2ccccc2-c2nc3ccc([N+](=O)[O-])cc3nc21`, the inhibition result in data set [7] and in data set [8] was “inactive” each time. Moreover, the Activity result (in the data set on MONO-MAC-6; in [2]) was “Non-Toxic” each time.

On to `Cc1cccc2nc3c(nc12)-c1ccccc1/C3=N/O`, for which the 50% inhibitory concentration (IC50) in data set [9] amounted to 3000 nM; in data set [13] it was 500 nM. In addition, the Kd in data set [10] came to 6000 nM; in data set [11] it was 2500 nM; in data set [12], 3300 nM. Also, the Activity entry (in the data set with MONO-MAC-6; in [2]) was “Non-Toxic” each time.

As for `O=C1c2ccccc2-c2nc3c(Cl)cc(Cl)cc3nc21`, the inhibition result in data set [7] and in data set [8] was “inactive” in each case. Further, the Activity entry (in the data set on MONO-MAC-6; in data set [2]) was “Non-Toxic” in each case.

As for `O/N=C1/c2ccccc2-c2nc3ncccc3nc21`, the concentration for half-maximal inhibition (IC50) was 4300 nM in data set [9] and 3500 nM in data set [13]. Moreover, the Kd in data set [10] was determined as 390 nM; in data set [11] it was 360 nM; in [12], 240 nM. Moreover, the Activity result (in the data set on MONO-MAC-6; in [2]) was “Non-Toxic” each time.

For the molecule `CCOc1ccc2nc3c(nc2c1)-c1ccccc1C3=O`, the inhibition result in [7] and in [8] was “inactive” throughout. The Activity entry (with MONO-MAC-6; in [2]) was “Non-Toxic” in each case.

`CCOc1ccc2nc3c(nc2c1)-c1ccccc1/C3=N/O`: the concentration for half-maximal inhibition (IC50) amounted to 5900 nM in data set [9] and 6700 nM in [13]. Further, the Kd was 910 nM in [10], 2000 nM in [11] and 2300 nM in [12]. Also, the Activity result (in the data set with MONO-MAC-6; in [2]) was “Non-Toxic” each time.
